{"data": "Experimental data gathered from unrelated publications", "target": "Uncharacterized serine/threonine-protein kinase SBK3 (SBK3, Homo sapiens, UniProt P0C264)", "One construct used (P0C264 1-359)": "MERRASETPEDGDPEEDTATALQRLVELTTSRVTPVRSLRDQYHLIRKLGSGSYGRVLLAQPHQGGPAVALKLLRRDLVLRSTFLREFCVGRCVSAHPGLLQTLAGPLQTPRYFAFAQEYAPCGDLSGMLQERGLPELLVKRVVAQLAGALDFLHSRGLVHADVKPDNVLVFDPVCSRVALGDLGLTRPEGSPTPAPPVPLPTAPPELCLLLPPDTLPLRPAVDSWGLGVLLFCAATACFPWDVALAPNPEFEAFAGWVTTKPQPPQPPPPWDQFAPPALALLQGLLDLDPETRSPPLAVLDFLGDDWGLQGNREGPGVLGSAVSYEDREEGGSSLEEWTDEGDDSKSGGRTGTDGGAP", "note": "Lines come from different studies, so protocols differ."}
{"SMILES": "O=C(NCC1CCOCC1)c1n[nH]cc1NC(=O)c1c(F)cccc1F", "effect on": "binding", "technique": "competition with immobilised ligand", "concentration": "1 µM", "remaining binding [%]": 68}
{"SMILES": "O=C(c1ccc(Nc2ncc(Cl)c(-c3cc4ccccc4s3)n2)cc1)N1CCC(N2CCCC2)CC1", "effect on": "binding", "technique": "competition with immobilised ligand", "concentration": "1 µM", "remaining binding [%]": 86}
{"SMILES": "CN(C)c1nccc(-c2cnn3ncccc23)n1", "effect on": "binding", "concentration": "1 µM", "remaining binding [%]": 100}
{"SMILES": "O=C(NCCCN1CCOCC1)c1ccc(Nc2nccc(-c3cc4ccccc4s3)n2)cc1", "effect on": "binding", "technique": "competition with immobilised ligand", "concentration": "1 µM", "remaining binding [%]": 91}
{"SMILES": "COc1cnc(Nc2cccc(S(N)(=O)=O)c2)nc1N1CCN(c2ccccc2)CC1", "effect on": "binding", "technique": "competition with immobilised ligand", "concentration": "1 µM", "remaining binding [%]": 100}
{"SMILES": "N[C@@H]1CCN(c2nccc(-c3cnn4ncccc34)n2)C1", "effect on": "binding", "concentration": "1 µM", "remaining binding [%]": 100}
{"SMILES": "COc1ncc2cc3ccccc3nc2c1C#N", "effect on": "cell-free assay", "technique": "competition with immobilised ligand", "concentration": "5 µM", "remaining binding [%]": 100}
{"SMILES": "CN(CCCC(F)(F)F)c1nccc(-c2cnn3ncccc23)n1", "effect on": "binding", "concentration": "1 µM", "remaining binding [%]": 42}
{"SMILES": "Cn1nc(C(=O)NCc2ccc(C(=O)O)cc2)cc1-c1ccc2[nH]ccc2c1", "effect on": "cell-free assay", "technique": "competition with immobilised ligand", "concentration": "0.1 µM", "remaining binding [%]": 79}
{"SMILES": "FC(F)(F)Oc1cccc(-c2cnc3ccc(-c4ccncc4)nn23)c1", "effect on": "binding", "technique": "competition with immobilised ligand", "concentration": "5 µM", "remaining binding [%]": 100}
{"SMILES": "Cc1nc(Cc2cccc(C(F)(F)F)c2)sc1-c1ccc(C(N)=O)nc1", "effect on": "cell-free assay", "technique": "competition with immobilised ligand", "concentration": "1 µM", "remaining binding [%]": 100}
{"SMILES": "O=C(c1ccc(Nc2ncc(Cl)c(-c3ccc(Cl)s3)n2)cc1)N1CCC(N2CCCC2)CC1", "effect on": "binding", "technique": "competition with immobilised ligand", "concentration": "1 µM", "remaining binding [%]": 62}
{"SMILES": "O=C(Nc1ccc(Oc2ccc(F)cc2)cc1)N1CCc2ncccc2[C@H]1c1ccc(F)cc1", "effect on": "cell-free assay", "technique": "competition with immobilised ligand", "concentration": "1 µM", "remaining binding [%]": 70}
{"SMILES": "C[C@@H]1CCN(c2nccc(-c3cnn4ncccc34)n2)C1", "effect on": "binding", "concentration": "1 µM", "remaining binding [%]": 99}
{"SMILES": "COCCOc1nc(-c2ccc(Cl)nc2)nc2c1CN(C(=O)c1ncn3ccccc13)CC2", "effect on": "cell-free assay", "technique": "competition with immobilised ligand", "concentration": "0.1 µM", "remaining binding [%]": 100}
{"SMILES": "Nc1ncc2c(n1)-c1c([nH]c3ccc(C#CC4CC4)cc13)CCCC2", "effect on": "binding", "technique": "competition with immobilised ligand", "concentration": "1 µM", "remaining binding [%]": 100}
{"SMILES": "COc1ccc2c(c1)O[C@H](c1ccc(OC)c(OC)c1)C[C@@H]2NC(=O)C1(c2ccc3c(c2)OC(F)(F)O3)CC1", "effect on": "cell-free assay", "technique": "competition with immobilised ligand", "concentration": "1 µM", "remaining binding [%]": 100}
{"SMILES": "Cc1cnn2ncc(-c3ccnc(N(C)C)n3)c2c1", "effect on": "binding", "concentration": "1 µM", "remaining binding [%]": 26}
{"SMILES": "CC(=O)C1=C(C)N(c2cccc(C(F)(F)F)c2)C(=O)N[C@@H]1c1ccc(C#N)nc1", "effect on": "cell-free assay", "technique": "competition with immobilised ligand", "concentration": "1 µM", "remaining binding [%]": 100}
{"SMILES": "CNC(=O)[C@@H]1CC[C@@H](n2c(-c3ccc4cnccc4c3)nc3ccc(C(=O)NCc4cccc(C(N)=O)c4)cc32)C1", "effect on": "binding", "technique": "competition with immobilised ligand", "concentration": "1 µM", "remaining binding [%]": 87}
